# Measurements collected from several papers.
# Protocols differ between the studies behind these lines.
# Target: Tyrosine-protein kinase Srms (SRMS, Homo sapiens, UniProt Q9H3Y6)
Compound,read-out,method,concentration,remaining binding
O=C(N1CCS(=O)(=O)CC1)N1C[C@H](c2ccc(OC(F)(F)F)cc2)C[C@H](c2nc(C3CC3)no2)C1,cell-free assay,competition with immobilised ligand,1 µM,100%
O=C(NCCCN1CCOCC1)c1ccc(Nc2ncc(Cl)c(-c3ccc(Cl)s3)n2)cc1,binding,competition with immobilised ligand,1 µM,99%
CN(C)c1nccc(-c2cnc3ncccn23)n1,binding,,1 µM,63%
N#CC1(c2ccccn2)CCN(Cc2cc(C(=O)N3CCCC3)c(=O)n3ccccc23)CC1,cell-free assay,competition with immobilised ligand,1 µM,100%
CN(CCCC(F)(F)F)c1nccc(-c2cnn3ncccc23)n1,binding,,1 µM,100%
O=C(Nc1cccnn1)N1CC(C/C=C/c2cncc(Oc3ccc(C(F)(F)F)cn3)n2)C1,cell-free assay,competition with immobilised ligand,1 µM,67%
N[C@@H]1CCN(c2nccc(-c3cnn4ncccc34)n2)C1,binding,,1 µM,100%
COc1cnc(Nc2cccc(S(N)(=O)=O)c2)nc1N1CCN(c2ccccc2)CC1,binding,competition with immobilised ligand,1 µM,83%
F[C@@H]1CCN(c2nccc(-c3cnn4ncccc34)n2)C1,binding,,1 µM,100%
CCN1CCN(Cc2ccc(C(=O)Nc3ccc(C)c(Oc4ccc5c(c4)CC(=O)N5)c3)cc2C(F)(F)F)CC1,binding,competition with immobilised ligand,1 µM,100%
O=C(Nc1c[nH]nc1C(=O)NC1CCNCC1)c1cc(F)cc(F)c1,binding,competition with immobilised ligand,1 µM,84%
Cc1cnc(Nc2ccc(C(=O)N3CCC(N4CCCC4)CC3)cc2)nc1-c1cc2ccccc2s1,binding,competition with immobilised ligand,1 µM,68%
CNC(=O)[C@@H]1CC[C@@H](n2c(-c3ccc4cnccc4c3)nc3ccc(C(=O)NCc4cccc(C(N)=O)c4)cc32)C1,binding,competition with immobilised ligand,1 µM,97%
CN(c1nccc(-c2cnn3ncccc23)n1)C1CC1,binding,,1 µM,100%
CCC(=N\O)/C(C)=C/c1ccc(F)cc1,cell-free assay,competition with immobilised ligand,1 µM,76%
O=C(c1ccc(Nc2ncc(Cl)c(-c3cc4ccccc4s3)n2)cc1)N1CCC(N2CCCC2)CC1,binding,competition with immobilised ligand,1 µM,81%
C=CC(=O)N1CCC(C(=O)NCC(=O)N2CCN(c3nc(-c4cnc(N)nc4C(F)F)nc(N4CCOCC4)n3)CC2)CC1,binding,competition with immobilised ligand,1 µM,72%
CN([C@@H]1CCc2c(CC(=O)O)c3ccccc3n2C1)S(=O)(=O)c1ccc(F)cc1,cell-free assay,competition with immobilised ligand,1 µM,81%
c1cnn2ncc(-c3ccnc(N4CCC45COC5)n3)c2c1,binding,,1 µM,70%
O=C(NS(=O)(=O)c1ccc(NCC2CCOCC2)c([N+](=O)[O-])c1)c1ccc(N2CCN(Cc3ccc(C(F)(F)F)cc3-c3ccc(Cl)cc3)CC2)cc1Oc1cnc2[nH]ccc2c1,cell-free assay,competition with immobilised ligand,1 µM,79%
CC1CCCN1c1nccc(-c2cnn3ncccc23)n1 (stereo not shown),binding,,1 µM,100%
C[C@@H](c1ccc(-n2cnc3c(N)ncnc32)cc1)N1CCc2nn(C)c(Cc3ccccc3)c2C1=O,binding,competition with immobilised ligand,0.1 µM,44%
